Reference: ChEMBL document CHEMBL4229525, “Anti-angiogenic and anticancer effects of baicalein derivatives based on transgenic zebrafish model” (Bioorg Med Chem, 2018)

Columns and labels:
[1] = organism: Danio rerio; assay: Antiangiogenic activity in 24 to 72 hrs post fertilized zebra fish embryo harboring fli1:EGFP after 48 hrs by fluorescence microscopic analysis; type: functional
Summary of the method: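 Tg(fli1:EGFP) zebrafish: 20 dechorionated 24 hpf embryos per group in 1 mL embryo water with compound (1, 5, 10, 25, 50, 75, 100, 150, 200 μM), 28.5 °C for 48 h. Embryos anaesthetised in 0.016% tricaine; ISVs imaged by fluorescence microscopy at 72 hpf and scored for vessel defects and overall morphology. SU5416 positive control.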

[2] = organism: Danio rerio; assay: Toxicity in 24 to 72 hrs post fertilized zebra fish embryo harboring fli1:EGFP; type: organism-based; conditions: zebrafish, in vivo
Summary of the method: (§1)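 Dechorionated Tg(fli1:EGFP) embryos at 24 hpf, 20 per group, were kept in 1 mL embryo water with compound at 28.5 °C for a further 48 h. Compound was tested at 1, 5, 10, 25, 50, 75, 100, 150 and 200 μM. At 72 hpf, embryos anaesthetised with 0.016% tricaine had their ISVs imaged by fluorescence microscopy, with SU5416 as positive control. Definitions used: LOEC is anti-angiogenic effect in most larvae; LOTC is lowest toxic concentration; LC100 is total embryo lethality. TI = LOTC/LOEC; AI = LC100/LOEC.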

[3] = Toxicity index, ratio of MTC for 24 to 72 hrs post fertilized zebra fish embryo harboring fli1:EGFP to MEC for antiangiogenic activity in 24 to 72 hrs post fertilized zebra fish embryo harboring fli1:EGFP; type: organism-based, Danio rerio; conditions: fli1:EGFP transgenic, zebrafish, in vivo; summary of the method: as §1
[4] = Antiangiogenic index, ratio of LC100 for 24 to 72 hrs post fertilized zebra fish embryo harboring fli1:EGFP to MEC for antiangiogenic activity in 24 to 72 hrs post fertilized zebra fish embryo harboring fli1:EGFP; type: toxicity, organism-based, Danio rerio; conditions: fli1:EGFP transgenic, zebrafish, in vivo; summary of the method: as §1
[5] = test system: A549; assay: Induction of apoptosis in human A549 cells assessed as live cells at 2.5 uM after 48 hrs by Annexin-V-FITC/propidium iodide staining based flow cytometry (reference value: 75.2%); type: functional
Summary of the method: (§2)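 A549 cells were plated at 2 × 10⁵ per well and held at 37 °C, 5% CO₂ for 24 h before compound was added. After treatment, cells were stained with annexin V-FITC plus propidium iodide for 30 min at 25 °C. Quadrants were read by flow cytometry: Q3 early apoptotic, Q2 late apoptotic.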

[6] = test system: A549; assay: Induction of apoptosis in human A549 cells assessed as early apoptotic cells at 2.5 uM after 48 hrs by Annexin-V-FITC/propidium iodide staining based flow cytometry (reference value: 15.2%); type: functional; summary of the method: as §2
[7] = test system: A549; assay: Induction of apoptosis in human A549 cells assessed as late apoptotic cells at 2.5 uM after 48 hrs by Annexin-V-FITC/propidium iodide staining based flow cytometry (reference value: 4.05%); type: functional; summary of the method: as §2
[8] = test system: A549; assay: Induction of apoptosis in human A549 cells assessed as necrotic cells at 2.5 uM after 48 hrs by Annexin-V-FITC/propidium iodide staining based flow cytometry (reference value: 5.45%); type: functional; summary of the method: as §2

Work on `O=C(O)CCC(=O)OCCOc1c(O)cc2oc(-c3ccccc3)cc(=O)c2c1O` yielded an MEC [1] of 50 µM, an LC100 [2] of 75 µM and an MTC [2] of over 75 µM. The selectivity ratio [3] was over 1.5 and the selectivity ratio [4] was 1.5.

In the case of `O=c1cc(-c2ccccc2)oc2cc(O)c(OCC(O)CO)c(O)c12` (configuration not stated), the MEC [1] is reported as 50 µM, the LC100 [2] is reported as 100 µM and the MTC [2] is reported as 50 µM. For the same molecule, the selectivity ratio [3] was 1 and the selectivity ratio [4] was 2.

In the case of `O=C(COc1c(OCc2ccccc2)cc2oc(-c3ccccc3)cc(=O)c2c1O)N1CCCC1`, the MEC [1] is reported as 100 µM, the LC100 [2] is reported as over 200 µM and the MTC [2] is reported as 100 µM. The selectivity ratio [3] was 1 and the selectivity ratio [4] was over 2.

With `CN(C)CCNC(=O)COc1c(O)cc2oc(-c3ccccc3)cc(=O)c2c1O` the MEC [1] was 100 µM, the LC100 [2] was over 200 µM and the MTC [2] was 100 µM. For the same molecule, the selectivity ratio [3] was 1 and the selectivity ratio [4] was over 2.

`O=C(COc1c(OCc2ccccc2)cc2oc(-c3ccccc3)cc(=O)c2c1O)N1CCN(c2ncccn2)CC1` showed an MEC [1] of 75 µM, an LC100 [2] of 100 µM and an MTC [2] of 75 µM. The selectivity ratio [3] was 1 and the selectivity ratio [4] was 1.3.

Work on `O=C(COc1c(OCc2ccccc2)cc2oc(-c3ccccc3)cc(=O)c2c1O)N(CCO)CCO` yielded an MEC [1] of 100 µM, an LC100 [2] of 200 µM and an MTC [2] of 100 µM. It also gave a selectivity ratio [3] of 1 and a selectivity ratio [4] of 2.

For `O=C(COc1c(OCc2ccccc2)cc2oc(-c3ccccc3)cc(=O)c2c1O)NCCO`, the MEC [1] was 100 µM, the LC100 [2] was 200 µM and the MTC [2] was 100 µM. It also gave a selectivity ratio [3] of 1 and a selectivity ratio [4] of 2.

In the case of `O=c1cc(-c2ccccc2)oc2cc(O)c(O)c(O)c12` [BAICALEIN], the MEC [1] is reported as 0.5 µM, the LC100 [2] is reported as 1 µM and the MTC [2] is reported as 0.5 µM. It also gave a selectivity ratio [3] of 1 and a selectivity ratio [4] of 2.

In the case of `O=C(O)c1cc(O)c(O)c(O)c1` [GALLIC ACID], the Activity [5] is reported as 39.5%, the Activity [6] is reported as 32.6% and the Activity [7] is reported as 20.2%. The Activity [8] was 6.7%.

`O=c1cc(-c2ccccc2)oc2cc(OCCCO)c(O)c(O)c12` showed an MEC [1] of 100 µM, an LC100 [2] of over 200 µM and an MTC [2] of 100 µM. The selectivity ratio [3] was 1 and the selectivity ratio [4] was over 2.

`CN1CCN(C(=O)COc2c(OCc3ccccc3)cc3oc(-c4ccccc4)cc(=O)c3c2O)CC1` showed an MEC [1] of 10 µM, an LC100 [2] of 50 µM and an MTC [2] of 10 µM. It also gave a selectivity ratio [3] of 1 and a selectivity ratio [4] of 5.

Work on `CC(C)=CCOc1cc2oc(-c3ccccc3)cc(=O)c2c(O)c1O` yielded an MEC [1] of 50 µM, an LC100 [2] of 100 µM and an MTC [2] of 50 µM. For the same molecule, the selectivity ratio [3] was 1 and the selectivity ratio [4] was 2.

Work on `O=c1cc(-c2ccccc2)oc2cc(O)c(OCCCCO)c(O)c12` yielded an MEC [1] of 5 µM, an LC100 [2] of 30 µM and an MTC [2] of 10 µM. For the same molecule, the selectivity ratio [3] was 2 and the selectivity ratio [4] was 6.

With `COc1c(OCCCN(C)CCO)c(O)cc2oc(-c3ccccc3)cc(=O)c12` the MEC [1] was 100 µM, the LC100 [2] was over 200 µM and the MTC [2] was 100 µM. For the same molecule, the selectivity ratio [3] was 1 and the selectivity ratio [4] was over 2.

`O=C(COc1c(OCc2ccccc2)cc2oc(-c3ccccc3)cc(=O)c2c1O)N1CCOCC1` showed an MEC [1] of 50 µM, an LC100 [2] of 100 µM and an MTC [2] of 50 µM. For the same molecule, the selectivity ratio [3] was 1 and the selectivity ratio [4] was 2.

In the case of `O=C(COc1c(O)cc2oc(-c3ccccc3)cc(=O)c2c1O)N1CCN(CCO)CC1`, the MEC [1] is reported as 100 µM, the LC100 [2] is reported as over 200 µM and the MTC [2] is reported as 100 µM. For the same molecule, the selectivity ratio [3] was 1 and the selectivity ratio [4] was over 2.

For `O=c1cc(-c2ccccc2)oc2cc(O)c(OCCCCCO)c(O)c12`, the MEC [1] was 1 µM, the LC100 [2] was 5 µM and the MTC [2] was 1 µM. The selectivity ratio [3] was 1 and the selectivity ratio [4] was 5.

With `CCN1CCN(C(=O)COc2c(OCc3ccccc3)cc3oc(-c4ccccc4)cc(=O)c3c2O)CC1` the LC100 [2] was “Nd(Insoluble)” and the MTC [2] was “Nd(Insoluble)”.

For `Cc1cc(C)c(/C=C2\C(=O)Nc3ccccc32)[nH]1` [SEMAXANIB], the MEC [1] was 1 µM, the LC100 [2] was 5 µM and the MTC [2] was 1.5 µM. For the same molecule, the selectivity ratio [3] was 1.5 and the selectivity ratio [4] was 5.

Work on `O=C(O)COc1c(O)cc2oc(-c3ccccc3)cc(=O)c2c1O` yielded an MEC [1] of over 50 µM, an LC100 [2] of 50 µM and an MTC [2] of over 50 µM.

Molecule `O=c1cc(-c2ccccc2)oc2cc(O)c(OCCCCCNCCO)c(O)c12` has an MEC [1] of 25 µM, an LC100 [2] of 100 µM and an MTC [2] of 50 µM. It also gave a selectivity ratio [3] of 2 and a selectivity ratio [4] of 4.

`O=C(COc1c(O)cc2oc(-c3ccccc3)cc(=O)c2c1O)N1CCNCC1` showed an MEC [1] of 10 µM, an LC100 [2] of 50 µM and an MTC [2] of 15 µM. For the same molecule, the selectivity ratio [3] was 1.5 and the selectivity ratio [4] was 5.

In the case of `O=c1cc(-c2ccccc2)oc2cc(O)c(OCCCCCCO)c(O)c12`, the MEC [1] is reported as 2.5 µM, the LC100 [2] is reported as 10 µM and the MTC [2] is reported as 2.5 µM. The selectivity ratio [3] was 1 and the selectivity ratio [4] was 4.

`O=C(COc1c(O)cc2oc(-c3ccccc3)cc(=O)c2c1O)N(CCO)CCO` showed an MEC [1] of over 200 µM, an LC100 [2] of over 200 µM and an MTC [2] of over 200 µM.

`O=C(COc1c(OCc2ccccc2)cc2oc(-c3ccccc3)cc(=O)c2c1O)N1CCC(O)CC1` showed an MEC [1] of 25 µM, an LC100 [2] of 100 µM and an MTC [2] of 25 µM. For the same molecule, the selectivity ratio [3] was 1 and the selectivity ratio [4] was 4.

`O=C(COc1c(O)cc2oc(-c3ccccc3)cc(=O)c2c1O)N1CCC(O)CC1` showed an MEC [1] of 50 µM, an LC100 [2] of 100 µM and an MTC [2] of 50 µM. It also gave a selectivity ratio [3] of 1 and a selectivity ratio [4] of 2.

Molecule `CN1CCN(C(=O)COc2c(O)cc3oc(-c4ccccc4)cc(=O)c3c2O)CC1` has an MEC [1] of 10 µM, an LC100 [2] of 50 µM and an MTC [2] of 15 µM. It also gave a selectivity ratio [3] of 1.5 and a selectivity ratio [4] of 5.

With `O=C(COc1c(O)cc2oc(-c3ccccc3)cc(=O)c2c1O)NCCO` the MEC [1] was 200 µM, the LC100 [2] was 200 µM and the MTC [2] was 200 µM. The selectivity ratio [3] was 1 and the selectivity ratio [4] was 1.

With `O=c1cc(-c2ccccc2)oc2cc(O)c(OCCO)c(O)c12` the MEC [1] was 5 µM, the LC100 [2] was 50 µM and the MTC [2] was 10 µM. The selectivity ratio [3] was 2 and the selectivity ratio [4] was 10.

Molecule `CCN(CC)C(=O)COc1c(O)cc2oc(-c3ccccc3)cc(=O)c2c1O` has an MEC [1] of 200 µM, an LC100 [2] of 200 µM and an MTC [2] of 200 µM. The selectivity ratio [3] was 1 and the selectivity ratio [4] was 1.

For `O=c1cc(-c2ccccc2)oc2cc(O)c(OCCCO)c(O)c12`, the MEC [1] was 2.5 µM, the LC100 [2] was 15 µM and the MTC [2] was 2.5 µM. For the same molecule, the selectivity ratio [3] was 1 and the selectivity ratio [4] was 6.

Work on `O=C(COc1c(OCc2ccccc2)cc2oc(-c3ccccc3)cc(=O)c2c1O)N1CCN(CCO)CC1` yielded an MEC [1] of 200 µM, an LC100 [2] of 200 µM and an MTC [2] of 200 µM. It also gave a selectivity ratio [3] of 1 and a selectivity ratio [4] of 1.
